Bioassay records deposited in PubChem BioAssay by several laboratories.
A selection: hits, their analogues and other compounds. The true share with any hit is near 12%.
Autophagy HCS – autophagy modulation, high-content screen; MEF GFP-LC3 puncta imaging; test concentration mostly 10 µM; calls only at 10 µM (by protocol); actives 0.98% (n = 190,000);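 active = percentage of spot-positive cells more than 3 SD above its plate mean, without a fluorescence outlier flag or 80% toxicity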;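 also: spot-positive cell cutoff set from DMSO-treated cells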
L major viab – inhibitors of Leishmania major promastigote growth. actives 9% (n = 200,000). Leishmania major promastigotes, resazurin fluorescence viability. AID 1063. inhibition, % at 10 µM; in the data active = inhibition above about 50%;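 also: promastigotes grown with compound for 44 hours at 28 °C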
Dynein cargo inh – blocks dynein driven cargo transport along microtubules. 3617.4 mouse cells, GR-EGFP nuclear translocation imaging; test concentration mostly 20 µM; stimulated with dexamethasone, 1 µM; active compounds read low. actives 0.47% (n = 220,000). z-score, hits read low;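 active = plate z-score of nuclear minus cytoplasmic receptor signal below a set negative limit, without overly bright fluorescence or cell loss, cut at about -3.5 in these data, passing the limit was not always enough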;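 also: z-score of nuclear minus cytoplasmic ring GR-EGFP intensity difference per well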
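Schedule: 48 h induction, then 1 h compound, then 30 min agonist, 37 °C. Buffer or medium: tetracycline-free induction medium containing charcoal-stripped FBS. Reagent: 1.0 µM final dexamethasone stimulus. Evaluation: nuclear versus cytoplasmic GR-EGFP signal, averaged per well. Signal: high-content fluorescence imaging after fixation.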
MT stabilize HCS – microtubule stabilizers in HeLa cells | % tubulin-high responders, % at 10 µM | AID 2205 | HeLa tubulin immunostaining HCS, 24 h; share of cells brighter than vehicle mean+2SD | actives 0.83% (n = 200,000);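 active = plate Z-score above 3 for both tubulin-high and condensed-nucleus cell shares, with cell loss under 80%, at 10 µM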;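 also: anti alpha tubulin signal scored within the nucleus-defined area of each cell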
bCat nuc transl – modulators of beta-catenin nuclear translocation; HeLa beta-catenin nuclear translocation, immunofluorescence imaging; nuclear translocation activity, % at 5 µM; actives 0.3% (n = 190,000); AID 1665;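 active = nuclear translocation activity above 50% at 5 µM, with a well cell count of 50 or more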;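 also: per-cell ratio of nuclear to cytoplasmic median beta-catenin stain intensity; plate controls were DMSO negative control for no effect and GSK-3 inhibitor IX positive control for full effect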
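assay system = human HeLa cells, endogenous beta-catenin | times = compound treatment 24 h, 37°C, 5% CO2 | detection = Anti-beta-catenin immunofluorescence on PFA-fixed, Triton-permeabilized cells, DAPI nuclei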
CHOP inh – blocks CHOP induction under ER stress | CHO-K1 CHOP-promoter luciferase, tunicamycin-induced, 15-18 h | inhibition, % at 10 µM | actives 3.8% (n = 220,000) | AID 2732;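 active = compounds that reduced the stress-induced luciferase reporter signal by more than about 70% of percent inhibition, limit read from the data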;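 also: 0% = tunicamycin plus vehicle and 100% = wells without tunicamycin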
Active calls of the source: *.

O=C(N/N=C/c1ccccc1)NC1CCCCC1 was read as Autophagy HCS inactive, L major viab 4.2, Dynein cargo inh -0.479, MT stabilize HCS 4.6, bCat nuc transl -1.8 and CHOP inh 39.3.
COC(=O)c1oc2c(c1C)C(=O)CC(C)(C)C2 was read as Autophagy HCS inactive, L major viab -6.3, Dynein cargo inh 1.04, MT stabilize HCS 3.4, bCat nuc transl 1.1 and CHOP inh 7.8.
Cc1ccccc1N1C(=O)C(Cl)=C(N2CCN(c3ccccc3)CC2)C1=O was read as Autophagy HCS inactive, L major viab 9.2, Dynein cargo inh -0.321, MT stabilize HCS 4.5, bCat nuc transl -1.5 and CHOP inh 46.6.
Oc1ccc(/C=N/n2c3ccccc3c3ccccc32)cc1 was read as Autophagy HCS inactive, L major viab 1.9, Dynein cargo inh -0.632, MT stabilize HCS 2.2, bCat nuc transl 1.5 and CHOP inh 91.0*.
Screening Cc1nc(NC(=O)CC(C)C)sc1-c1csc(Nc2ccc(Cl)cc2)n1 returned Autophagy HCS inactive, L major viab 35.3, Dynein cargo inh -0.34, MT stabilize HCS 3.1, bCat nuc transl 4.4 and CHOP inh 70.9*.
For CN1C(=O)S/C(=C\c2ccc(-n3cncn3)cc2)C1=O the results were Autophagy HCS inactive, L major viab 7.0, Dynein cargo inh -1.04, MT stabilize HCS 2.6, bCat nuc transl -1.7 and CHOP inh -17.9.
For O=C(Cn1[nH]c(=O)c2ccccc2c1=O)NC1CCN(Cc2ccccc2)CC1 the results were Autophagy HCS inactive, L major viab 68.8*, Dynein cargo inh -0.331, MT stabilize HCS 2.5, bCat nuc transl -3.9 and CHOP inh 14.8.
`COC(=O)c1ccc2c(=O)n(Cc3ccco3)c(SCC(=O)Nc3cc(C)on3)nc2c1` gave Autophagy HCS inactive, L major viab 4.4, Dynein cargo inh 1.05, MT stabilize HCS 2.4, bCat nuc transl -3.0 and CHOP inh 90.7*.
`O=c1c2c(nc3nc(NCc4ccccc4Cl)[nH]n13)CCC2` gave Autophagy HCS inactive, L major viab -6.5, Dynein cargo inh 0.0806, MT stabilize HCS 4.6, bCat nuc transl 0.5 and CHOP inh -4.4.
Screening COc1cccc(CN2CCN(Cc3cc(OC)c(OC)cc3[N+](=O)[O-])CC2)c1 returned Autophagy HCS inactive, L major viab 59.8*, Dynein cargo inh -0.423, MT stabilize HCS 2.8, bCat nuc transl 0.8 and CHOP inh 11.4.
COc1ccc2nc(N/C(N)=N/C(=S)Nc3ccccc3)nc(C)c2c1 was read as Autophagy HCS inactive, L major viab 37.4, Dynein cargo inh -0.603, MT stabilize HCS 7.8, bCat nuc transl -3.4 and CHOP inh -7.8.
O=C(CCc1nnc(Cc2c[nH]c3ccccc23)o1)NCC1CC12CCCCC2 (stereo unspecified) was read as Autophagy HCS inactive, L major viab -0.5, Dynein cargo inh -0.968, MT stabilize HCS 1.5, bCat nuc transl 0.3 and CHOP inh -23.5.
For Cc1ccc(Nc2nnc(SCc3cc(=O)n4cc(C)ccc4n3)s2)cc1 the results were Autophagy HCS inactive, L major viab 67.7*, Dynein cargo inh 0.545, MT stabilize HCS 1.0, bCat nuc transl -0.1 and CHOP inh 5.1.
Screening COc1ccccc1NC(=O)C(=O)N/N=C(\C)CC(=O)Nc1ccc(OCc2ccccc2)cc1 returned Autophagy HCS inactive, L major viab -1.4, Dynein cargo inh 0.184, MT stabilize HCS 2.0, bCat nuc transl -3.9 and CHOP inh 63.9.
`CCn1c(-c2ccc(-c3ccccc3)cc2)c[nH]c1=S` gave Autophagy HCS inactive, L major viab 16.4, Dynein cargo inh -1.03, MT stabilize HCS 2.2, bCat nuc transl -3.1 and CHOP inh 27.5.
O=[N+]([O-])c1ccc(CSc2nc3ccccc3o2)cc1 was read as Autophagy HCS inactive, L major viab 6.3, Dynein cargo inh -0.311, MT stabilize HCS 2.3, bCat nuc transl -0.7 and CHOP inh 84.2*.
`CC1=CC(=Nc2c(C)n(C)n(-c3ccccc3)c2=O)C=C(C)C1=O` gave Autophagy HCS inactive, L major viab 72.1*, Dynein cargo inh -1.3, MT stabilize HCS 4.5, bCat nuc transl -0.8 and CHOP inh -71.8.
`Cc1ccc(C(=O)c2no[n+]([O-])c2C(=O)c2ccc(C)cc2)cc1` gave Autophagy HCS inactive, L major viab -2.7, Dynein cargo inh -2.05, MT stabilize HCS 3.6, bCat nuc transl -5.6 and CHOP inh 82.1*.
